In ChEMBL document CHEMBL1765057, “Pyrazolo[4,3-d]pyrimidine bioisostere of roscovitine: evaluation of a novel selective inhibitor of cyclin-dependent kinases with antiproliferative activity” (J Med Chem, 2011):
Activity calls are given as the source filed them. No cut-off for these calls is given here.

What was measured:
MCF7 [1] = assay: Cytotoxicity against human MCF7 cells after 72 hrs by fluoroskan ascent microplate reader analysis; assay type: functional, cell-based; settings: MCF7, 72 h
Summary of the method: (§1)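 Cells were grown in DMEM with 10% FCS and 4 mM glutamine at 37 °C under CO2, then plated at densities suited to each line. Compounds were added as 3-fold dilutions in triplicate for 72 h.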

[2] = target: Dual specificity mitogen-activated protein kinase kinase 1 (Homo sapiens) (UniProt Q02750); assay: Inhibition of human recombinant MEK1 at 10 uM
[3] = target: Cyclin-dependent kinase 5/CDK5 activator 1 (Homo sapiens) (UniProt Q00535+Q15078); settings: at 10 µM
RPMI-8226 [4] = assay: Induction of apoptosis in human RPMI8226 cells assessed as induction of caspase7 activation at 20 uM after 24 hrs by immunoblot analysis; assay type: functional, cell-based; settings: in the assay text read “by fluorogenic assay” for “by immunoblot analysis”
Summary of the method: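 RPMI-8226 cells were treated continuously for 24 h and lysed in CHAPS extraction buffer (pH 7.4) on ice, then clarified, with protein equalized by Bradford. Lysates were incubated 1 h with 100 μM Ac-DEVD-AMC in PIPES/DTT buffer (pH 7.3), with 100 μM Ac-DEVD-CHO added for negative controls. Fluorescence was read at 355/460 nm.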

[5] = target: Ribosomal protein S6 kinase alpha-5 (Homo sapiens) (UniProt O75582); assay: Inhibition of human recombinant MSK1 at 10 uM
[6] = target: T1, Retinoblastoma-associated protein (Homo sapiens) (UniProt P06400); assay: Inhibition of retinoblastoma protein in human MCF7 cells assessed as reduction of cyclin D1 level at 2.5 to 40 uM after 24 hrs by immunoblotting; assay type: cell-based
T1 sequence (whole entry): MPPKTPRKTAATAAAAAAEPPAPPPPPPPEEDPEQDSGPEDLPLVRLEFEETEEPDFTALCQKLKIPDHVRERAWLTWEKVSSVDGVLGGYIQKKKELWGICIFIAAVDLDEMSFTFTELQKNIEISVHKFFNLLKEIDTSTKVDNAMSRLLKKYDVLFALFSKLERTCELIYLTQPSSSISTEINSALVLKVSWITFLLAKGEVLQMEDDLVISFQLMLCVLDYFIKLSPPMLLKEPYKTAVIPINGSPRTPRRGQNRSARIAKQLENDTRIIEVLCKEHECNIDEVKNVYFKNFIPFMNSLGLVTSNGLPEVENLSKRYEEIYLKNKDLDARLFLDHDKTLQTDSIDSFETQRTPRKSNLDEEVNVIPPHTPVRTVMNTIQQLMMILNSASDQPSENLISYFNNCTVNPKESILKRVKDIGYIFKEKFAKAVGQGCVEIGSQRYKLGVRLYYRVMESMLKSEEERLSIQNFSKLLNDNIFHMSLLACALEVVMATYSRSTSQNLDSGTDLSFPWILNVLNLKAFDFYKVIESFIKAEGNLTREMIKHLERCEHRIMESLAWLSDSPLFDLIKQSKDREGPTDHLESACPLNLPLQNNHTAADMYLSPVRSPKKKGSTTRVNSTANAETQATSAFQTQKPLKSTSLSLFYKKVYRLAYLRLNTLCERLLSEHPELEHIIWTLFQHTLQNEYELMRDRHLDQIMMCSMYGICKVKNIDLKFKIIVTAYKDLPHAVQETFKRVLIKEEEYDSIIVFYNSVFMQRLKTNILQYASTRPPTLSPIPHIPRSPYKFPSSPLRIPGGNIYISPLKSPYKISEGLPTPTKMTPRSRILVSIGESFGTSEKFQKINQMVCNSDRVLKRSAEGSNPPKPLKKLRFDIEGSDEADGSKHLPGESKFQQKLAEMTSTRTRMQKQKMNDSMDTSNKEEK
Summary of the method: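 Asynchronous, exponentially growing MCF-7 cells were exposed 24 h to a range of concentrations. Total lysates were made in Laemmli buffer, run on SDS-PAGE and blotted to nitrocellulose. Membranes were probed overnight at 4 °C with specific or phosphospecific antibodies (pRb S249/T252, S780, S795, S807/811), with tubulin as loading control and ECL detection.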

MCF7 [7] = assay: Induction of apoptosis in human MCF7 cells at 10 uM after 24 hrs; assay type: functional, cell-based
HOS = assay: Cytotoxicity against human HOS cells after 72 hrs by fluoroskan ascent microplate reader analysis; assay type: functional, cell-based; summary of the method: as §1
G-361 = assay: Cytotoxicity against human G361 cells after 72 hrs by fluoroskan ascent microplate reader analysis; assay type: functional, cell-based; settings: G-361, 72 h; summary of the method: as §1
[8] = target: Cellular tumor antigen p53 (Homo sapiens) (UniProt P04637); assay: Induction of p53-dependent transcriptional activity in human ARN8 cells assessed as beta-galactosidase activity at 10 to 20 uM after 24 hrs by immunofluorescence assay; assay type: cell-based
Summary of the method: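 ARN8 melanoma cells stably carrying the p53-responsive pRGCΔfoslacZ reporter were exposed to inhibitors for 24 h, permeabilized with 0.3% Triton X-100 for 15 min, and given MUG substrate (final 80 μM). Fluorescence was read at 355/460 nm after 1 h. Data are mean ± SD of three independent experiments.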

RPMI-8226 [9] = assay: Cell cycle arrest in human RPMI8226 cells assessed as accumulation at G2/M phase after 24 hrs using propidium iodide and BrdU staining by flow cytometry; assay type: functional, cell-based
Summary of the method: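 Asynchronously growing RPMI-8226 multiple myeloma cells were exposed for 24 h. Cells were double-stained with propidium iodide and BrdU and analysed by flow cytometry for G1, S, G2/M and BrdU-positive fractions. The subG1 population was taken as indicative of apoptosis.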

RPMI-8226 [10] = assay: Cell cycle arrest in human RPMI8226 cells assessed as accumulation at G1 phase after 24 hrs using propidium iodide and BrdU staining by flow cytometry; assay type: functional, cell-based
Summary of the method: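 Subconfluent cells treated 24 h at varying concentrations, pulsed with 10 μM BrdU for 30 min at 37 °C, then trypsinized, fixed in ice-cold 70% ethanol and DNA denatured in 2 M HCl. After staining with fluorescein anti-BrdU (1:50), propidium iodide (0.1 mg/mL) and RNase A (0.5 mg/mL), cells were read by flow cytometry with a 488 nm laser.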

HL-60 = assay: Cytotoxicity against human HL60 cells after 72 hrs by fluoroskan ascent microplate reader analysis; assay type: functional, cell-based; settings: HL-60, 72 h; summary of the method: as §1

Dual specificity mitogen-activated protein kinase kinase 1 (Homo sapiens), sequence (Q02750 whole entry): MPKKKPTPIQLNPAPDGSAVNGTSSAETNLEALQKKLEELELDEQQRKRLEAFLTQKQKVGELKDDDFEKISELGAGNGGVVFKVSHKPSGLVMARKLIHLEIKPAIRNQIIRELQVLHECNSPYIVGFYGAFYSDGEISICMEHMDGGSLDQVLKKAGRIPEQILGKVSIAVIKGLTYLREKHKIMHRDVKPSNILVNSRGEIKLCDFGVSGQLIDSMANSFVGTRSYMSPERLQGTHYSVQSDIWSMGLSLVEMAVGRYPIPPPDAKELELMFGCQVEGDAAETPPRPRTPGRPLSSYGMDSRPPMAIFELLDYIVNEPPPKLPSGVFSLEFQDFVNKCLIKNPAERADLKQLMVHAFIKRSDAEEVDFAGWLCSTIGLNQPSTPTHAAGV
Cyclin-dependent kinase 5/CDK5 activator 1 (Homo sapiens), sequence (Q00535 whole entry): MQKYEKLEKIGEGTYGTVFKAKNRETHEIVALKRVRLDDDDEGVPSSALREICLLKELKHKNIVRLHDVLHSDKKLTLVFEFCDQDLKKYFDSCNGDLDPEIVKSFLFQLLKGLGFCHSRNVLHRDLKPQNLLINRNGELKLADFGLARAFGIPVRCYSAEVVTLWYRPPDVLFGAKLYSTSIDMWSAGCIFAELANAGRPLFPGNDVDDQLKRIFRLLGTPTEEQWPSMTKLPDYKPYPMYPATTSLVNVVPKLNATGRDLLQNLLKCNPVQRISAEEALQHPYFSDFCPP
Cyclin-dependent kinase 5/CDK5 activator 1 (Homo sapiens), sequence (Q15078 99-307 partner limits assumed): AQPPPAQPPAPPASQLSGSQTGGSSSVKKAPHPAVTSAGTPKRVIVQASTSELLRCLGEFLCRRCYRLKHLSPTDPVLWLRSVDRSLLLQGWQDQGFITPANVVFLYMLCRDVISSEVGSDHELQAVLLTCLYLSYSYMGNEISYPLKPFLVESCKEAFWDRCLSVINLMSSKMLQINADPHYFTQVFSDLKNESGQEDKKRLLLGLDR
Cellular tumor antigen p53 (Homo sapiens), sequence (P04637 whole entry, looked up): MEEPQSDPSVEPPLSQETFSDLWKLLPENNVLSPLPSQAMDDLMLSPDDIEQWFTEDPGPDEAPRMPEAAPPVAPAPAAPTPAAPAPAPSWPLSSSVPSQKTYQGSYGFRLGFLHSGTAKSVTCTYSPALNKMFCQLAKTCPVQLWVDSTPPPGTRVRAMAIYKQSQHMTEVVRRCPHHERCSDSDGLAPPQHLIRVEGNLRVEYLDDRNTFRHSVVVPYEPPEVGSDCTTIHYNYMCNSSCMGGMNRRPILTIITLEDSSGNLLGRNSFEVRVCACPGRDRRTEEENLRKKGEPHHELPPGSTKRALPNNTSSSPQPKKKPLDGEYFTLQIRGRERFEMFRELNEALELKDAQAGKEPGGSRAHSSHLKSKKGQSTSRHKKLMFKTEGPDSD
Ribosomal protein S6 kinase alpha-5 (Homo sapiens), sequence (O75582 whole entry, looked up): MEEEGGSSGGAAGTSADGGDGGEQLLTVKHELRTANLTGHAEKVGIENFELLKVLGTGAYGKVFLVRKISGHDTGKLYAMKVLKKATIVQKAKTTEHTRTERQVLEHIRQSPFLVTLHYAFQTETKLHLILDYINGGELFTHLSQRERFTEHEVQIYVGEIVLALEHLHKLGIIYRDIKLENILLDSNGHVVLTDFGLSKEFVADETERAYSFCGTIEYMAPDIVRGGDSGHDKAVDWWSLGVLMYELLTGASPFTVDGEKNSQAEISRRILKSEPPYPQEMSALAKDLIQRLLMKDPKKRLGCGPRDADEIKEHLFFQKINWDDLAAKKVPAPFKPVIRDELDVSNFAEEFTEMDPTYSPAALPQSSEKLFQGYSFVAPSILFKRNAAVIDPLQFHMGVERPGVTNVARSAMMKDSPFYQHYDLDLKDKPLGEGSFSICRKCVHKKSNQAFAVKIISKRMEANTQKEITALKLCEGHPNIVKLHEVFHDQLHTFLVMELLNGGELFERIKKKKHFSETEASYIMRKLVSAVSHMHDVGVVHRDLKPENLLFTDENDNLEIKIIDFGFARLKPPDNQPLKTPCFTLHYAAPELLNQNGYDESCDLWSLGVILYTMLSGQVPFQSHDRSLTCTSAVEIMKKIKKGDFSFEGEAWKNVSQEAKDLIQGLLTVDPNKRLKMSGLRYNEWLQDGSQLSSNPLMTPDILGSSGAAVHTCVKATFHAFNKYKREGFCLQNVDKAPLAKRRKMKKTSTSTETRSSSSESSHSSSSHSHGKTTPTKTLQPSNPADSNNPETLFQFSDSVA

CC[C@H](CO)Nc1nc(NCc2ccccc2)c2[nH]nc(C(C)C)c2n1
IC50 (MCF7 [1]): 7.5 µM | inhibition [2]: 58% | inhibition [3]: 95% | Activity (RPMI-8226 [4]): Active | inhibition [5]: 39% | inhibition [6]: Active | Activity (MCF7 [7]): Active | IC50 (HOS): 7.5 µM | IC50 (G-361): 4.8 µM | Activity [8]: Active | Activity (RPMI-8226 [9]): Active | Activity (RPMI-8226 [10]): Active | IC50 (HL-60): 7.1 µM
